Measurements published in publication PMC11842550 (Scientific Reports, 2025).
Entries after “also recorded” stand apart in the source; their conditions may differ. Where two headings read alike, the source gives them in different places. Bridges are numbered along the chain shown (N, C = ends). Where no end group is shown, it is not given here.

Experiments:
cystic form of Borrelia = experiment: Inhibition of conversion of cystic form into spirochetal form; format: cell-based, Borrelia garinii (strain SKT-7.1); conditions: for recovery of cystic Borrelia and transformation into the spirochetal form: peptides 1.66 µM for 16 h
In short: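 Cysts formed by 1:1 dilution of early-log culture in serum-free BSK-II, 2 weeks at 15 °C. 2 × 10^3 cysts exposed 16 h to test compound (two-fold series, 3.33–0.05 µM) in serum-free BSK-II, then pelleted and compound removed. Regrown 15 days at 33 °C in serum-containing BSK-II. Counted by flow cytometry; % inhibition vs PBS control; doxycycline 50 nM control.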

Borrelia [1] = experiment: Dot blot binding of individual phage clones to Borrelia; parameters: species or system Borrelia garinii (strain SKT-7.1); conditions: spirochetes fixed on PVDF membrane, anti-M13 antibody
In short: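 2 µl Borrelia (PBS, OD600 1.2) are spotted on activated PVDF, air-dried, fixed with 4% paraformaldehyde for 10 min, dried overnight and blocked for 1 h. Individual phage clones from the third panning (10^11) are added for 1 h with shaking. After PBS-0.05% Tween washes, anti-M13 pIII mAb (1:1000) then IRDye […] anti-mouse (1:15000) are applied, 1 h each. Read at 800 nm. No-phage negative control.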

[2] = tested on: spirochetal form of Borrelia; format: cell-based, Borrelia garinii (strain SKT-7.1); conditions: 5 days, 33 °C; for viability of Borrelia (spirochetal form): peptide 1.67 µM, triplicate; for inhibition of the spiral form of Borrelia: 0.41 µM
In short: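 Early-log Borrelia (BSK-II with 6% rabbit serum, 33 °C, about 2 weeks) are counted by flow cytometry. 2 × 10^3 cells go into 200 µl fresh BSK-II with test peptide at 6.67, 3.33, 1.67 or 0 µM, 33 °C for 5 days, then are recounted by flow cytometry. Percent inhibition is relative to 0 µM. Follow-up runs use 0.83, 0.41, 0.20 and 0.10 µM. Doxycycline (50 µM–5 nM) is the positive control.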

[3] = tested on: brain microvascular endothelial cells (BMECs); experiment: Cell-ELISA binding to endothelial cells; conditions: 2 µg peptide, fixed BMEC monolayer, triplicate
In short: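 BMEC monolayers in 96 wells are washed with PBS and fixed in 4% paraformaldehyde for 10 min, then blocked. They are incubated with 2 µg His-tagged test peptide and washed with PBS-T. Bound peptide is detected with HisProbe-HRP (1:1000, 1 h, room temperature) and TMB (25 min), stopped with 2 M H2SO4, read at 450 nm. Triplicates. Negative controls omit cells or peptide.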

Borrelia [4] = experiment: ELISA binding of Bor peptides to Borrelia; parameters: species or system Borrelia garinii (strain SKT-7.1); conditions: for affinity to spirochetal form, cystic form and trypsin-shaved Borrelia (ELISA): 2 µg/well
In short: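 Paraformaldehyde-fixed early-log Borrelia in microtiter wells are incubated 1 h with His-tagged test peptide, 2 µg/well for screening. Two-fold dilutions from 2.6 µM to 86 nM are used for concentration dependence, with the peptide-omitted background subtracted. Detection: five PBS-T washes, HisProbe-HRP (1:1000, 0.5% BSA, 1 h, room temperature), TMB 25 min, 2 M H2SO4 stop, 450 nm. Triplicates. Negative controls omit Borrelia or peptide.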

HEK293T cells = experiment: Cell toxicity, XTT assay; format: cell-based; conditions: 3.33 µM, 24 h, six replicates
In short: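 HEK293T cells are grown in high-glucose DMEM with 2 mM L-glutamine and 5% FBS (37 °C, 5% CO2) to 70% confluence. They get test peptide at 3.33 or 0 µM for 24 h. XTT reagent is added for 3 h and read at 450 nm. Controls are PBS (negative) and 0.1% Triton X. Six replicates. Metabolic activity is blank-subtracted sample ×100 over blank-subtracted PBS control.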

[5] = tested on: BBB model (BMECs, cell line D3); format: in vitro ADME; conditions: 1 µg/ml Cy5.5 labelled, luminal to abluminal
In short: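 D3 BMECs (5 × 10^5) are seeded on collagen-I-coated transwell inserts (1 µm pores) in complete endothelial medium. Barrier is confirmed by TEER and dextran. Cy5.5-NHS-labelled truncated OspA fragments (beta sheets 10–11 or 12–16), angiopep-2-Cy5.5 or CF770 dextran go luminally at 1 µg/ml, 37 °C. Abluminal fluorescence (650/705 nm; 770/797 nm) is read at 1, 2 and 3 h and converted by standard curves.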

bacterial cell wall = conditions: cited from earlier work
[6] = tested on: spirochetal form of Borrelia as well as biofilm; conditions: compared to antibiotics; cited from earlier work

C[C@H]1c2cccc(O)c2C(=O)C2=C(O)[C@]3(O)C(=O)C(C(N)=O)=C(O)[C@@H](N(C)C)[C@@H]3[C@@H](O)[C@@H]21 [doxycycline, reference compound]
inhibition of transformation and recovery of cysts into the spirochetal form (cystic form of Borrelia; 0.05 µM for 16 h): did not inhibit

ACGYSSFNRCGGGS (disulfide 2-10 (inferred)) [Ph.Bor-16]
binding of phage clone to Borrelia in dot blot (Borrelia [1]): best binders

ACHNETQKMCGGGS (disulfide 2-10 (inferred)) [Ph.Bor-9]
binding of phage clone to Borrelia in dot blot (Borrelia [1]): best binders

ACHNTPHHLCGGGS (disulfide 2-10 (inferred)) [Ph.Bor-23]
binding of phage clone to Borrelia in dot blot (Borrelia [1]): best binders

ACHNTSARVCGGGS (disulfide 2-10 (inferred)) [Ph.Bor-29]
binding of phage clone to Borrelia in dot blot (Borrelia [1]): best binders

ACLKLGEKWCGGGS (disulfide 2-10 (inferred)) [Ph.Bor-1]
binding of phage clone to Borrelia in dot blot (Borrelia [1]): best binders

ACNVRTCHDCGGGS (disulfide (positions not given here)) [Ph.Bor-24]
binding of phage clone to Borrelia in dot blot (Borrelia [1]): best binders

ACPRGIGLQCGGGS (disulfide 2-10 (inferred)) [Ph.Bor-26]
binding of phage clone to Borrelia in dot blot (Borrelia [1]): best binders

ACQPRNLNNCGGGS (disulfide 2-10 (inferred)) [Ph.Bor-18]
binding of phage clone to Borrelia in dot blot (Borrelia [1]): best binders

ACRGATPMSCGGGS (disulfide 2-10 (inferred)) [Ph.Bor-8]
binding of phage clone to Borrelia in dot blot (Borrelia [1]): best binders

ACTPSFSKICGGGS (disulfide 2-10 (inferred)) [Ph.Bor-11]
binding of phage clone to Borrelia in dot blot (Borrelia [1]): best binders

MRGSHHHHHHGSNEKGETSEKTIVRANGTRLEYTDIKSDGIEGRVDGGGGSDDDDKMACGYSSFNRCGGGS (disulfide 59-67 (inferred)) [Bor-16]
recovery of cystic Borrelia and transformation into the spirochetal form (cystic form of Borrelia): significantly reduced
viability of Borrelia (spirochetal form) [2]: < 50%
binding to brain microvascular endothelial cells (cell-ELISA) [3]: bind endothelial cells

MRGSHHHHHHGSNEKGETSEKTIVRANGTRLEYTDIKSDGIEGRVDGGGGSDDDDKMACPRGIGLQCGGGS (disulfide 59-67 (inferred)) [Bor-26]
recovery of cystic Borrelia and transformation into the spirochetal form (cystic form of Borrelia): significantly reduced
viability of Borrelia (spirochetal form) [2]: < 50%
binding to brain microvascular endothelial cells (cell-ELISA) [3]: bind endothelial cells

MRGSHHHHHHGSNEKGETSEKTIVRANGTRLEYTDIKSDGIEGRVDGGGGSDDDDKMACQPRNLNNCGGGS (disulfide 59-67 (inferred)) [Bor-18]
inhibition of the spiral form of Borrelia [2]: more than 50%
viability of Borrelia (spirochetal form) [2]: < 50%
binding to brain microvascular endothelial cells (cell-ELISA) [3]: bind endothelial cells
affinity to spirochetal form, cystic form and trypsin-shaved Borrelia (ELISA) (Borrelia [4]): showed affinity for all three forms
Absorbance450 in ELISA, binding to Borrelia (Borrelia [4]; peptide 0.08 µM, early log phase Borrelia, negative control subtracted): 0.8
binding to Borrelia in ELISA compared with other peptides (Borrelia [4]; peptide 0.16 µM, early log phase Borrelia): significantly higher; also recorded: showed binding affinity

MRGSHHHHHHGSNEKGETSEKTIVRANGTRLEYTDIKSDGIEGRVDGGGGSDDDDKMACTPSFSKICGGGS (disulfide 59-67 (inferred)) [Bor-11]
growth inhibition of cystic form (cystic form of Borrelia; 0.41 µM, 16 h exposure, t-test p < 0.05): inhibiting growth significantly
recovery of cystic Borrelia and transformation into the spirochetal form (cystic form of Borrelia): significantly reduced
inhibition of the spiral form of Borrelia [2]: more than 50%
viability of Borrelia (spirochetal form) [2]: < 50%
binding to brain microvascular endothelial cells (cell-ELISA) [3]: bind endothelial cells
effect on cell metabolic activity (XTT) (HEK293T cells): no adverse effects
affinity to spirochetal form, cystic form and trypsin-shaved Borrelia (ELISA) (Borrelia [4]): showed affinity for all three forms

NEKGETSEKTIVRANGTRLEYTDIKSDG [O-BBB]
borreliacidal effect on spirochetal form ([2]; 6.67 µM): no borreliacidal effect
crossing of BBB model compared with angiopep-2 ([5]; 2nd hr): comparable to that of angiopep-2
crossing of BBB model compared with angiopep-2 ([5]; 3rd hr): significantly higher than that of angiopep-2
binding to brain microvascular endothelial cells (cell-ELISA) [3]: bind endothelial cells
effect on cell metabolic activity (XTT) (HEK293T cells): no adverse effects
affinity to Borrelia (ELISA) (Borrelia [4]; 2 µg peptide per well, fixed Borrelia, HisProbe-HRP, 450 nm, triplicate): no affinity for Borrelia

melittin
time to destabilise the bacterial cell wall (bacterial cell wall): roughly 75 min
effect on the spirochetal form of Borrelia as well as biofilm [6]: significant effect
